# Experimental data gathered from unrelated publications.
# Each line is one published result; the experiments were not run side by side.
# Organism: Plasmodium falciparum
# Effect on: parasite growth
Compound,assay,test system,conditions,IC50
COC1=CC(c2ccc[nH]2)=NC1=Cc1ccc(CCCCCCCCCCCCO)[nH]1,,7G8,"drug-resistant strain, blood stage",58 nM
CCN(CC)CCCC(C)Nc1ccnc2cc(Cl)ccc12 (centres unmarked),ELISA,DD2,"drug-resistant strain, blood stage",262 nM
COC1=CC(c2ccc[nH]2)=NC1=Cc1ccc(CCCCCCCCCCCO)[nH]1,,DD2,"drug-resistant strain, blood stage",36 nM
Brc1ccc2c(c1)nc(N1CCNCC1)n2Cc1ccccc1,,K1,"drug-resistant strain, blood stage",64 nM
Clc1ccc2c(N3CCN(CCCN4CCN(c5ccnc6cc(Cl)ccc56)CC4)CC3)ccnc2c1,,3D7,blood stage,4.4 nM
O=C(Nc1ccc(F)cc1C(=O)O)c1ccc(-c2ccccc2)cc1,resazurin,NF54,"48 h, gametocyte",9.43 nM
CCN(CC)CCCC(C)Nc1ccnc2cc(Cl)ccc12 (centres unmarked),,,blood stage,10.9 nM
CC1=C(C)C(c2ccc[nH]2)=NC1=Cc1ccc(CCCCCCCCCC(C)O)[nH]1 (centres unmarked),,DD2,"drug-resistant strain, blood stage",1190 nM
CCCCCCCCCCOc1cc2c(O)c(C(=O)OCC)cnc2cc1OCC,SYBR Green,HB3,blood stage,< 5.7 nM
CCc1ccc(C2=NC(=Cc3ccc(CCCCCCCCCC(C)O)[nH]3)C(OC)=C2)[nH]1 (centres unmarked),,DD2,"drug-resistant strain, blood stage",15 nM
CCN(CC)CCCC(C)Nc1ccnc2cc(Cl)ccc12 (centres unmarked),,K1,"drug-resistant strain, blood stage",280 nM
COC1=CC(c2ccco2)=NC1=Cc1ccc(CCCCCCCCCC(C)O)[nH]1 (centres unmarked),,7G8,"drug-resistant strain, blood stage",> 2500 nM
C[C@@H]1CC[C@H]2[C@@H](C)C(=O)O[C@@H]3O[C@@]4(C)CC[C@@H]1[C@]32OO4,,W2,"72 h, drug-resistant strain, blood stage",3.8 ng/mL
CCN(CC)CCCC(C)Nc1ccnc2cc(Cl)ccc12 (centres unmarked),,DD2,"drug-resistant strain, blood stage",102 nM
NC1CCN(c2nc3cc(Cl)ccc3n2Cc2ccccc2)CC1,,K1,"drug-resistant strain, blood stage",14 nM
COC1=CC(c2cccn2C)=NC1=Cc1ccc(CCCCCCCCCC(C)O)[nH]1 (centres unmarked),,DD2,"drug-resistant strain, blood stage",> 2500 nM
CCN(CC)CCCC(C)Nc1ccnc2cc(Cl)ccc12 (centres unmarked),SYBR Green,W2,"drug-resistant strain, blood stage",383 nM
CCN(CC)CCCC(C)Nc1ccnc2cc(Cl)ccc12 (centres unmarked),,W2,"72 h, drug-resistant strain",360 nM
OC(c1cc(C(F)(F)F)nc2c(C(F)(F)F)cccc12)C1CCCCN1 (centres unmarked),,3D7,blood stage,4.8 nM
COC1=CC(c2ccc[nH]2)=NC1=Cc1ccc(CCCCCCCCCCO)[nH]1,,DD2,"drug-resistant strain, blood stage",80 nM
NCCNc1nc2cc(Cl)ccc2n1Cc1ccccc1,,K1,"drug-resistant strain, blood stage",339 nM
C[C@@H]1CC[C@H]2[C@@H](C)C(=O)O[C@@H]3O[C@@]4(C)CC[C@@H]1[C@]32OO4,,D6,blood stage,5 ng/mL
FC(F)(F)c1ccc2c(c1)nc(N1CCNCC1)n2Cc1ccccc1,,K1,"drug-resistant strain, blood stage",415 nM
CCN(CC)CCCC(C)Nc1ccnc2cc(Cl)ccc12 (centres unmarked),,DD2,drug-resistant strain,102 nM
NCCCNc1nc2cc(Br)ccc2n1Cc1ccccc1,,K1,"drug-resistant strain, blood stage",1010 nM
CCN(CC)CCCC(C)Nc1ccnc2cc(Cl)ccc12 (centres unmarked),,D6,blood stage,14 ng/mL
